From PMC3057505 (Journal of medicinal chemistry, 2010)
Entries after “also recorded” stand apart in the source; their conditions may differ. Each block holds one molecule with its values, some of them ahead of it.

Legend:
[1] = system: Aβ plaques in human AD brain sections; assay: Fluorescence staining of human AD brain sections; type: binding; settings: 50 μM, 30 min, 9:1 PBS:EtOH, frozen sections 10 μm
Outline: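 Frozen 10 μm sections of human AD brain and age-matched control brain. Stained 30 min with 50 μM test compound in 9:1 PBS/EtOH, made by diluting a DMSO stock to 0.50 mM in EtOH and then into PBS/EtOH. Washed in turn with 75% aqueous EtOH, 95% EtOH and xylene. Plaque staining was read by fluorescence microscopy.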

Aβ plaques [2] = assay: In vivo BBB delivery to Aβ plaque-bearing PDAPP mouse brain; parameters: species or system PDAPP transgenic mice; settings: single 50 mg/kg IP, ten-month-old PDAPP mice, sacrificed 48 h after injection
Outline: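 Ten-month-old PDAPP transgenic mice received a single ip dose of 50 mg/kg test compound, with vehicle-only controls (10% DMSO/PBS). At 48 h they were killed by transcardial perfusion with 4% PFA in PBS. Brains were cryoprotected, frozen, sectioned, postfixed 5 min in 4% PFA, washed in PBS and mounted. Plaque fluorescence was imaged in hippocampal CA1 and dentate gyrus at 10× and 40×.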

[3] = DPPH free radical scavenging assay; type: physicochemical; settings: for DPPH free radical scavenging activity relative to quercetin: vs quercetin IC50 = 1.3 ± 1.1 μM; for fold less potent than quercetin in DPPH free radical scavenging: p < 0.05 vs quercetin
[4] = biological target: aggregated amyloid peptide Aβ1-40 (Homo sapiens, UniProt P05067); assay: In vitro Aβ1-40 binding affinity by fluorescence titration; settings: for decrease in Aβ binding affinity: compared to 4; for fold weaker Aβ binding affinity compared to 4: ratio of Kd vs compound 4
Aβ plaques [5] = type: binding, APP/PS1 transgenic mouse
Outline: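 Brains from 11-month-old APP/PS1 mice (Tg2576 APP Swedish × M146L PS1 line) were perfused with 4% paraformaldehyde, cryoprotected in 20% sucrose and cut into 10 μm frozen sections, three per dilution point. Sections were stained 30 min with 50 μM test compound in 9:1 PBS/EtOH, then washed in 75% EtOH, 95% EtOH and xylene. S/N was taken as plaque fluorescence over background tissue.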

Aβ plaques [6] = settings: APP or APP/PS1 mice; cited from earlier work

Chain of aggregated amyloid peptide Aβ1-40 (P05067 672-711 limits assumed): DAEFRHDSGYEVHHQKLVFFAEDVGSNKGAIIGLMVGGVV

SMILES: Oc1ccc(/C=C/c2ccc(/C=C/c3ccc(O)cc3)cc2)cc1 [Compound 4, (E,E)-1,4-bis(4-hydroxystyryl)benzene]
staining of Aβ plaques in human AD brain sections [1]: bind specifically to Aβ plaques in human brain sections
BBB crossing and Aβ plaque binding in vivo (Aβ plaques [2]; 50 mg/kg): crossed the BBB and bound to Aβ plaques in vivo; also recorded: crossed the blood-brain-barrier and bound to Aβ plaques in vivo
DPPH free radical scavenging activity relative to quercetin [3]: no less effective than quercetin

SMILES: Oc1ccc(/C=C/c2cccc(/C=C/c3ccc(O)cc3)c2)cc1 [Compound 6, (E,E)-1,3-bis(4-hydroxystyryl)benzene]
decrease in Aβ binding affinity [4]: two order of magnitude decrease
DPPH free radical scavenging activity relative to quercetin [3]: no less effective than quercetin

SMILES: Oc1ccc(/C=C/c2ccccc2/C=C/c2ccc(O)cc2)cc1 [Compound 7, (E,E)-1,2-bis(4-hydroxystyryl)benzene]
decrease in Aβ binding affinity [4]: two order of magnitude decrease
fold less potent than quercetin in DPPH free radical scavenging [3]: 3 to 7 fold

SMILES: Oc1cccc(/C=C/c2ccc(/C=C/c3cccc(O)c3)cc2)c1 [Compound 8, (E,E)-1,4-bis(3-hydroxystyryl)benzene]
staining of Aβ plaques in human AD brain sections [1]: bind specifically to Aβ plaques in human brain sections
BBB crossing and Aβ plaque binding in vivo (Aβ plaques [2]; 50 mg/kg): crossed the BBB and bound to Aβ plaques in vivo; also recorded: crossed the blood-brain-barrier and bound to Aβ plaques in vivo

SMILES: Oc1ccccc1/C=C/c1ccc(/C=C/c2ccccc2O)cc1 [Compound 9, (E,E)-1,4-bis(2-hydroxystyryl)benzene]
fold weaker Aβ binding affinity compared to 4 [4]: 84 fold
Aβ binding specificity (Aβ plaques [5]; APP/PS1 mouse brain sections): good binding specificity
fold less potent than quercetin in DPPH free radical scavenging [3]: 3 to 7 fold

SMILES: Oc1cc(O)cc(/C=C/c2ccc(/C=C/c3cc(O)cc(O)c3)cc2)c1 [Compound 10, (E,E)-1,4-bis(3,5-dihydroxystyryl)benzene]
staining of Aβ plaques in human AD brain sections [1]: bind specifically to Aβ plaques in human brain sections
fold weaker Aβ binding affinity compared to 4 [4]: 17 to 27 fold
BBB crossing and Aβ plaque binding in vivo (Aβ plaques [2]): crossed the BBB and bound to Aβ plaques in vivo
fold less potent than quercetin in DPPH free radical scavenging [3]: 3 to 7 fold

SMILES: Oc1cccc(/C=C/c2ccc(/C=C/c3ccc(O)c(O)c3)cc2)c1 [Compound 15, (E,E)-1-(3-hydroxystyryl)-4-(3,4-dihydroxystyryl)benzene]
fold less potent than quercetin in DPPH free radical scavenging [3]: 3 to 7 fold

SMILES: O=C(O)c1cc(/C=C/c2ccc(/C=C/c3ccc(O)c(C(=O)O)c3)cc2)ccc1O [Compound X-34]
BBB penetration and binding to Aβ plaques (Aβ plaques [6]): penetrate the blood – brain barrier (BBB) and bind to Aβ plaques

SMILES: O=C(O)c1cc(/C=C/c2ccc(/C=C/c3ccc(O)c(C(=O)O)c3)c(F)c2)ccc1O [FSB]
BBB penetration and binding to Aβ plaques (Aβ plaques [6]): penetrate the blood – brain barrier (BBB) and bind to Aβ plaques

Continued, in another order:

fold weaker Aβ binding affinity compared to 4 [4]: 16 fold
SMILES: Oc1ccc(/C=C/c2ccc(/C=C/c3ccccc3)cc2)cc1 [Compound 11, (E,E)-1-styryl-4-(4-hydroxystyryl)benzene]

fold weaker Aβ binding affinity compared to 4 [4]: 370 fold
fold weaker Aβ binding affinity compared to 8 ([4]; ratio of Kd vs compound 8): 660 fold
SMILES: Oc1ccc(/C=C/c2ccc(/C=C/c3cccc(O)c3)cc2)cc1 [Compound 12, (E,E)-1-(4-hydroxystyryl)-4-(3-hydroxystyryl)benzene]
DPPH free radical scavenging activity relative to quercetin [3]: no less effective than quercetin

fold weaker Aβ binding affinity compared to 4 [4]: 17 to 27 fold
SMILES: Oc1ccc(/C=C/c2ccc(/C=C/c3ccc(O)c(O)c3)cc2)cc1 [Compound 13, (E,E)-1-(4-hydroxystyryl)-4-(3,4-dihydroxystyryl)benzene]

fold weaker Aβ binding affinity compared to 4 [4]: 17 to 27 fold
SMILES: Oc1ccc(/C=C/c2ccc(/C=C/c3cc(O)cc(O)c3)cc2)cc1 [Compound 14, (E,E)-1-(4-hydroxystyryl)-4-(3,5-dihydroxystyryl)benzene]
fold less potent than quercetin in DPPH free radical scavenging [3]: 3 to 7 fold

decrease in Aβ binding affinity [4]: three orders of magnitude weaker
SMILES: Oc1ccc(/C=C/c2ccc(O)cc2)cc1 [Compound 16]
DPPH free radical scavenging activity relative to quercetin [3]: no less effective than quercetin

fold weaker Aβ binding affinity compared to 4 [4]: 6 fold
fold loss in specificity compared to 4 (Aβ plaques [5]; ratio of S/N vs compound 4): 2.4 fold
SMILES: Oc1ccc(C#Cc2ccc(C#Cc3ccc(O)cc3)cc2)cc1 [Compound 17]
